Experimental data published in ChEMBL document CHEMBL1121399, “Synthesis of 5-[(methylthio)methyl]-2'-deoxyuridine, the corresponding sulfoxide and sulfone, and their 5'-phosphates: antiviral effects and thymidylate synthetase inhibition” (1980).
In brackets after ≈: the same amount, converted by molar mass.

Key:
Assay type in all cases: functional
Oryctolagus cuniculus [1] = species on record: Oryctolagus cuniculus; assay: Tested for its antimetabolic activity by measuring the concentration required for [2-14C]- Urd incorporation into host cell DNA by 50%; details: read-out: ID50 (the source's name)
Method in brief: (§1)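 Primary rabbit kidney (PRK) cell cultures; incorporation of [methyl-3H]thymidine or [2-14C]2'-deoxyuridine into host cell DNA measured in presence of compound; value is concentration (µg/mL) reducing label incorporation by 50%; concentrations up to 400 µg/mL.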

Oryctolagus cuniculus [2] = species on record: Oryctolagus cuniculus; assay: Tested for its antimetabolic activity by measuring the concentration required for [Me-3H] dThd incorporation into host cell DNA by 50%; details: read-out: ID50 (the source's name); method in brief: as §1
Oryctolagus cuniculus [3] = species on record: Oryctolagus cuniculus; assay: Tested for its antiviral activity in primary rabbit kidney (PRK) cell cultures inoculated with herpes simplex type 1 virus
Method in brief: (§2)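 Primary rabbit kidney (PRK) cell cultures infected with HSV; inhibition of virus-induced cytopathogenicity scored; ID50 (µg/mL) is concentration reducing cytopathogenicity by 50%; means over three HSV-1 strains (KOS, F, McIntyre) or three HSV-2 strains (Lyons, 196, G), range across strains shown; top concentration 400 µg/mL.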

Oryctolagus cuniculus [4] = species on record: Oryctolagus cuniculus; assay: Tested for its antiviral activity in primary rabbit kidney (PRK) cell cultures inoculated with vaccinia virus
Oryctolagus cuniculus [5] = species on record: Oryctolagus cuniculus; assay: Tested for its antiviral activity in primary rabbit kidney (PRK) cell cultures inoculated with herpes simplex type 2 virus; range 0.2-0.4; method in brief: as §2
Oryctolagus cuniculus [6] = species on record: Oryctolagus cuniculus; assay: Tested for its antiviral activity in primary rabbit kidney (PRK) cell cultures inoculated with herpes simplex type 1 virus; range 4-10; method in brief: as §2
Oryctolagus cuniculus [7] = species on record: Oryctolagus cuniculus; assay: Tested for its antiviral activity in primary rabbit kidney (PRK) cell cultures inoculated with herpes simplex type 2 virus; method in brief: as §2

SMILES	IC50 (Oryctolagus cuniculus [1]) [µg/mL]	IC50 (Oryctolagus cuniculus [2]) [µg/mL]	ID50 (Oryctolagus cuniculus [3]) [µg/mL]	ID50 (Oryctolagus cuniculus [4]) [µg/mL]	ID50 (Oryctolagus cuniculus [5]) [µg/mL]	ID50 (Oryctolagus cuniculus [6]) [µg/mL]	ID50 (Oryctolagus cuniculus [7]) [µg/mL]
O=c1[nH]c(=O)n([C@H]2C[C@H](O)[C@@H](CO)O2)cc1I [IDOXURIDINE]	1.2 (≈ 3.39 µM)	2.5 (≈ 7.06 µM)	0.15 (≈ 0.424 µM)	0.2 (≈ 0.565 µM)	0.3 (≈ 0.847 µM)	–	–
CSCc1cn([C@H]2C[C@H](O)[C@@H](CO)O2)c(=O)[nH]c1=O	> 400	100 (≈ 347 µM)	–	200 (≈ 694 µM)	–	6 (≈ 20.8 µM)	4 (≈ 13.9 µM)
CS(=O)(=O)Cc1cn([C@H]2C[C@H](O)[C@@H](CO)O2)c(=O)[nH]c1=O	> 400	300 (≈ 937 µM)	4 (≈ 12.5 µM)	200 (≈ 624 µM)	–	–	>400
C[S+]([O-])Cc1cn([C@H]2C[C@H](O)[C@@H](CO)O2)c(=O)[nH]c1=O (some centres not stated)	–	–	>400	–	–	–	>400
